This is an account of results in ChEMBL document CHEMBL4308878, “Discovery of covalent enzyme inhibitors using virtual docking of covalent fragments” (Bioorg Med Chem Lett, 2019).

Active and inactive are the calls of the source. The calls are words filed in the database; no cut-off is given here.

Test [1] concerns the target T1, Cathepsin B (Homo sapiens, UniProt P07858). Description: Inhibition of cathepsin B (unknown origin) using Z-Arg-Arg-AMC as substrate after 5 mins by fluorimetric method.
Test [2] addresses T1, Cathepsin B. In words: Inhibition of cathepsin B (unknown origin) assessed as ratio of Kinact to Ki using Z-Arg-Arg-AMC as substrate after 5 mins by fluorimetric method.
The target in test [3] is T2, Procathepsin L (Homo sapiens, UniProt P07711). In words: Inhibition of cathepsin L (unknown origin) using Z-Phe-Arg-AMC as substrate after 5 mins by fluorimetric method.
The target of test [4] is T2, Procathepsin L. In words: Inhibition of cathepsin L (unknown origin) assessed as ratio of Kinact to Ki using Z-Phe-Arg-AMC as substrate after 5 mins by fluorimetric method.
Target sequence in this assay (P07711 114-333 limits assumed): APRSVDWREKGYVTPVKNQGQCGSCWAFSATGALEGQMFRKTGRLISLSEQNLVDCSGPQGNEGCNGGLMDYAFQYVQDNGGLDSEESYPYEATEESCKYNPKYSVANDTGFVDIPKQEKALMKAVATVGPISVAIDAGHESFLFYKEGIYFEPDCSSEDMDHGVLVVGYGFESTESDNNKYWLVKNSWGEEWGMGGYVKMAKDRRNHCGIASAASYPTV
The target of test [5] is T2, Procathepsin L. Description: Inhibition of human liver cathepsin L using Z-FR-AMC as substrate measured at 1 min interval for 20 mins followed by every 15 mins for 2 hrs by fluorescence assay.
The target in test [6] is T2, Procathepsin L. Description: Inhibition of human liver cathepsin L assessed as ratio of Kinact to Ki using Z-FR-AMC as substrate measured at 1 min interval for 20 mins followed by every 15 mins for 2 hrs by fluorescence assay.
Target sequence in this assay (P07711 114-333 limits assumed): as above
Test [7] addresses T2, Procathepsin L. In words: Competitive inhibition of human liver cathepsin L using Z-FR-AMC as substrate measured at 1 min interval for 20 mins followed by every 15 mins for 2 hrs by fluorescence assay.
Test [8] addresses T1, Cathepsin B. Description: Inhibition of human liver cathepsin B using Z-Arg-Arg-AMC as substrate measured at 1 min interval for 20 mins followed by every 15 mins for 2 hrs by fluorescence assay.
The target in test [9] is T1, Cathepsin B. Description: Inhibition of human liver cathepsin B using Z-Arg-Arg-AMC as substrate preincubated for 60 mins followed by substrate addition and measured at 1 min interval for 20 mins consecutively at every 15 mins for 2 hrs by fluorescence assay.
Test [10] addresses T3, Calpain-1 catalytic subunit (Homo sapiens) (UniProt P07384).
T3 sequence (whole entry): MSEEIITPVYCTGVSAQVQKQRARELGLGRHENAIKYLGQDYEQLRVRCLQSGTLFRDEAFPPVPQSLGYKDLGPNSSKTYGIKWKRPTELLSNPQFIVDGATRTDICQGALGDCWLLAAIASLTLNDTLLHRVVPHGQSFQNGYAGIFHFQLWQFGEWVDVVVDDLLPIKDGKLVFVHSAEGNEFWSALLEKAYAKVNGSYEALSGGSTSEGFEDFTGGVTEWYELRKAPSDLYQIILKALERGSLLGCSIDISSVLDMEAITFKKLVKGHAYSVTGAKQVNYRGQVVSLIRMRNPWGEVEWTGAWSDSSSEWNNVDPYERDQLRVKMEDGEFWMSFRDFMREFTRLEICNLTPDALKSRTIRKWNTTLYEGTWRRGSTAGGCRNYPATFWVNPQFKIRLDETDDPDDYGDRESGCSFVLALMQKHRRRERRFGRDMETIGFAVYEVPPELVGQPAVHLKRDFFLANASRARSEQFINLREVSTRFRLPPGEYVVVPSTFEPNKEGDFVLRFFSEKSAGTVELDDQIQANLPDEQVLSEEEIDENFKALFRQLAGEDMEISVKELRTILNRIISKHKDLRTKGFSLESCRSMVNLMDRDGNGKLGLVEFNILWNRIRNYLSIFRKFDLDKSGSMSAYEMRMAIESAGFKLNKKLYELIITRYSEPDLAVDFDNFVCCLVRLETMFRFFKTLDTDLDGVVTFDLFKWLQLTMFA
Description: Inhibition of human calpain1 using Suc-Leu-Tyr-AMC as substrate measured at 1 min interval for 20 mins followed by every 15 mins for 2 hrs by fluorescence assay.

Test [11] deals with T3, Calpain-1 catalytic subunit (Homo sapiens). Description: Inhibition of human calpain1 using Suc-Leu-Tyr-AMC as substrate preincubated for 60 mins followed by substrate addition and measured at 1 min interval for 20 mins consecutively at every 15 mins for 2 hrs by fluorescence assay.
Test [12] concerns the target T4, Ubiquitin carboxyl-terminal hydrolase 8 (Homo sapiens) (UniProt P40818).
T4 sequence (whole entry): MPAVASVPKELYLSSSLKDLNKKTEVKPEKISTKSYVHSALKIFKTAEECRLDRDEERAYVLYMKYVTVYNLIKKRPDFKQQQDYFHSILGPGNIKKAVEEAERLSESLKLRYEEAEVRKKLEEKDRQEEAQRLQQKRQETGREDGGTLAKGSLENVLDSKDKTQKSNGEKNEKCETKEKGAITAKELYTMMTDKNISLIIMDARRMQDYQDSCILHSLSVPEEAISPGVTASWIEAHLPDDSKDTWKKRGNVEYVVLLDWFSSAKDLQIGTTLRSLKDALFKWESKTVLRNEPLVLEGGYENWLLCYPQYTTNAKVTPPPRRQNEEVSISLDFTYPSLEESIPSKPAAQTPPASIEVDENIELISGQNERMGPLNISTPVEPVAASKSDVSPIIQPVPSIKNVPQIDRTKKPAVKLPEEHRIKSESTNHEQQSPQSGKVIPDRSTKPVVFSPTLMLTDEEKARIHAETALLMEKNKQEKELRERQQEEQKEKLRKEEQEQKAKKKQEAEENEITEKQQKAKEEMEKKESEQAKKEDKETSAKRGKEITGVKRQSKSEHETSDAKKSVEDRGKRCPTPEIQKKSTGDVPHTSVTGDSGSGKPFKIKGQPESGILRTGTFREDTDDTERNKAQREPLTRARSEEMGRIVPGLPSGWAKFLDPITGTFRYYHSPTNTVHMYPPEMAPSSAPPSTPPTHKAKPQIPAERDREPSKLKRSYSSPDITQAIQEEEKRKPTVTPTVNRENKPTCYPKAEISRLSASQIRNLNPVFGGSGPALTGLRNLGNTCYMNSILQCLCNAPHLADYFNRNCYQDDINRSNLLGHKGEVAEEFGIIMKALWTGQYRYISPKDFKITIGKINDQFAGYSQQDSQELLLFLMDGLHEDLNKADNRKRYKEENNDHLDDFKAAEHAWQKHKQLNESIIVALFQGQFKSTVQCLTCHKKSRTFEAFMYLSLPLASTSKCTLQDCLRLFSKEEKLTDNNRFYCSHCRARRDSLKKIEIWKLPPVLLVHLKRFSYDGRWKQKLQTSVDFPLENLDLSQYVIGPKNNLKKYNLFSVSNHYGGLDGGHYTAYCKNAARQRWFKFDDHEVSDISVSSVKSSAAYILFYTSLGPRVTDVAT
In words: Inhibition of recombinant USP8 catalytic domain (unknown origin) using Ubiquitin-Lys-TAMRA as substrate measured at 6 mins interval for 4 hrs by fluorescence assay.

The target in test [13] is T4, Ubiquitin carboxyl-terminal hydrolase 8 (Homo sapiens). In words: Inhibition of recombinant USP8 catalytic domain (unknown origin) using Ubiquitin-Lys-TAMRA as substrate preincubated for 60 mins followed by substrate addition and measured at 6 mins interval for 4 hrs by fluorescence assay.
Test [14] concerns the target T2, Procathepsin L. Description: Irreversible inhibition of human liver cathepsin L at 50 uM using Z-FR-AMC as substrate preincubated for 3 hrs followed by compound washout measured by gel filtration assay. In outline: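 Cathepsin L (10 nM) was preincubated with inhibitor (50 μM), then passed through a gel-filtration spin column to remove free compound. Flow-through aliquots were assayed for recovery of enzyme activity at several time points.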
Target sequence in this assay (P07711 114-333 limits assumed): as the sequence (P07711 114-333 limits assumed) above
Background: In gel filtration, larger molecules generally elute earlier.

As usually defined, the Ki is a measure of affinity in units of concentration, obtained from inhibition or displacement. Higher therefore signals lower affinity. For the molecule `O=C(N[C@H](/C=C/S(=O)(=O)c1ccccc1)CCc1ccccc1)[C@H](Cc1cc(I)c(O)c(I)c1)NC(=O)N1CCOCC1`, the Ki on Cathepsin B [1] came to 0.34 µM; on Procathepsin L [3] it was 0.72 µM. Besides, the Kinact at Cathepsin B [1] was 0.36 s⁻¹; at Procathepsin L [3] it was 0.28 s⁻¹. The Ratio on Cathepsin B [2] worked out at 1.06e+06 M⁻¹ s⁻¹; at Procathepsin L [4] it was 389000 M⁻¹ s⁻¹.

At Procathepsin L [5], `C[C@@H](Oc1ccc(Br)cc1Br)C(=O)NC/C=C/S(C)(=O)=O` came in with an inhibitory constant (Ki) of 146 µM and a Kinact of 0.0006 s⁻¹.

Turning to `CS(=O)(=O)/C=C/CNC(=O)COc1ccc(Br)cc1Br`, the Ratio at Procathepsin L [6] turned out to be 5 M⁻¹ s⁻¹. The same molecule returned a Ki on Procathepsin L [7] of 59 µM. Moreover, the Kinact on Procathepsin L [7] came out at 0.0003 s⁻¹. The inhibition result (at Cathepsin B [8]; on Cathepsin B [9]; in [10]; in [11]; in test [12]; in test [13]) was “inactive” in each case. Moreover, the inhibition result at Procathepsin L [14] was “Active”.

In the case of `O=C(N[C@H](/C=C/S(=O)(=O)c1ccccc1)CCc1ccccc1)[C@H](Cc1ccccc1)NC(=O)N1CCOCC1`, the results for the Ki on Cathepsin B [1] and at Procathepsin L [3] were 11 µM and 1 µM, respectively. Besides, the Kinact is 0.17 s⁻¹ at Cathepsin B [1] and 0.24 s⁻¹ at Procathepsin L [3]. For the same molecule, the Ratio on Cathepsin B [2] turned out to be 15500 M⁻¹ s⁻¹; on Procathepsin L [4] it was 240000 M⁻¹ s⁻¹.
